pEC50, pIC50: −log10 of the molar value.
Key:
Progesterone receptor [1] = target: T1, Progesterone receptor (Homo sapiens, UniProt P06401); experiment: Antagonist activity against progesterone receptor (PR) in an assay using PRE-luciferase plasmid co-transfected CV-1 cells; format: functional, cell-based
T1 sequence (P06401 whole entry): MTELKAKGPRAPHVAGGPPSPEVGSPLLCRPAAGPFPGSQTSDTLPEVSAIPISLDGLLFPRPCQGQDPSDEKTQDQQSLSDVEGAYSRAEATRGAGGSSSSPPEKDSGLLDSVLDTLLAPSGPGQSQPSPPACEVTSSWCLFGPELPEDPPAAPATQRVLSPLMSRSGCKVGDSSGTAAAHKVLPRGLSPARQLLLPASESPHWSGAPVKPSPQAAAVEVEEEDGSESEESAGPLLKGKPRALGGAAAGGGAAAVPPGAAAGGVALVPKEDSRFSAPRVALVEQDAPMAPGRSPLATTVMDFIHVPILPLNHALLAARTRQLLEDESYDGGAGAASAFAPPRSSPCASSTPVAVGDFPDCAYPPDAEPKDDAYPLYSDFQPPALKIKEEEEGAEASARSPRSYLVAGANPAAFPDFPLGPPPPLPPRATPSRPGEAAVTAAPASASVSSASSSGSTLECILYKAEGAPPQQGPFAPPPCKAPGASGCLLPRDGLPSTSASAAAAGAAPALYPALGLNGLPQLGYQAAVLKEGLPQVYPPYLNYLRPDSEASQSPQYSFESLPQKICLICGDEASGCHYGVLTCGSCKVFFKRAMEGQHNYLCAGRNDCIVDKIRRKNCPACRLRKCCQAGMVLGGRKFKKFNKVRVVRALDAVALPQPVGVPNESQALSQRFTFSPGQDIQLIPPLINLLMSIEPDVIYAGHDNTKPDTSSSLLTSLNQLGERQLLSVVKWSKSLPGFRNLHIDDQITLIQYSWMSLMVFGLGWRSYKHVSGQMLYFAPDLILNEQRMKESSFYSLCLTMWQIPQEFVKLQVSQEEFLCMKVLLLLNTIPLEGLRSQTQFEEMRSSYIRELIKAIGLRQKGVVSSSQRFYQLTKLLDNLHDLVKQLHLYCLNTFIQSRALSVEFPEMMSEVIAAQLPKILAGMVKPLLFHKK
Outline: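 CV-1 cells cotransfected with hPR and PRE-luciferase plasmids, luciferase read-out; IC50 averaged from at least duplicate determinations.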

Progesterone receptor [2] = target: T1, Progesterone receptor; experiment: Antagonist activity against progesterone receptor (PR) in an alkaline phosphatase assay in the T47D human breast carcinoma cell line; format: functional, cell-based
[3] = target: T2, Progesterone receptor (Rattus norvegicus) (UniProt Q63449); experiment: Inhibitory activity against progesterone receptor (PR) in ovariectomized mature female rat decidualization model; format: functional
T2 sequence (whole entry): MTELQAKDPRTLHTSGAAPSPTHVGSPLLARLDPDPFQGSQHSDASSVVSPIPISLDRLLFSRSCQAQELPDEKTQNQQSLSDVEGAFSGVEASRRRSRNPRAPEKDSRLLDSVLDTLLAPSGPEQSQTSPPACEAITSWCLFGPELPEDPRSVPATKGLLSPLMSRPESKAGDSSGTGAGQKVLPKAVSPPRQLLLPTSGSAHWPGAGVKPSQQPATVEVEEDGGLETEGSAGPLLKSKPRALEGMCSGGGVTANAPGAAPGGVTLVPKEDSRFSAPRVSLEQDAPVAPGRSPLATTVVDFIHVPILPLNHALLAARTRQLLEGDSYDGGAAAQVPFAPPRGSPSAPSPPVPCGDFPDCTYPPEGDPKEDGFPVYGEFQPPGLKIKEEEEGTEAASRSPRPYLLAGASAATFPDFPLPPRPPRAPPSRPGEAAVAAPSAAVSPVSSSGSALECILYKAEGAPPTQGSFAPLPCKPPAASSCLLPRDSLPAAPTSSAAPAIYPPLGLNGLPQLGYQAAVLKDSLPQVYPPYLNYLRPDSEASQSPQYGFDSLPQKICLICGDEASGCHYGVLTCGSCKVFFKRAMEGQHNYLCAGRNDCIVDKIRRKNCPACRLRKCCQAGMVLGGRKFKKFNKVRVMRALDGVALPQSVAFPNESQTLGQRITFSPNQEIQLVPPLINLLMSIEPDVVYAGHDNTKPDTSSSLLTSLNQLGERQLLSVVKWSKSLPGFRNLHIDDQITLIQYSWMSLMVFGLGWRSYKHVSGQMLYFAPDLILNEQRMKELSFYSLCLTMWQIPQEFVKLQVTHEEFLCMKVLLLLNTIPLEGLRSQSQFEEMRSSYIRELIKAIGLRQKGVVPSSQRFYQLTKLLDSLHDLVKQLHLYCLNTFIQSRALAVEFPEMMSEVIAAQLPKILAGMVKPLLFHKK
Outline: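 Ovariectomized mature rats dosed orally for 7 days, with progesterone 5.6 mg/kg SC given alongside; vehicle-only controls. Decidual response (D/C) measured 24 h after the final treatment, seven animals per point. ED50 averaged from at least duplicate determinations.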

[4] = Plasma clearance (Cl) for the compound in female rats for a dose of 1 mg/kg administered intravenously; format: ADME, organism-based; parameters: dose 1 mg/kg, route intravenous; details: rat, iv, read-out: Clp (converted)
[5] = Area under the curve (AUC) for the compound in female rats for a dose of 1 mg/kg administered intravenously.; format: ADME, organism-based; parameters: dose 1 mg/kg, route intravenous; details: rat, in vivo, iv
[6] = Half life in female rats for a dose of 1 mg/kg administered intravenously.; format: ADME, organism-based; parameters: dose 1 mg/kg, route intravenous; details: rat, in vivo, iv
[7] = target: T2, Progesterone receptor (Rattus norvegicus); experiment: inhibitory activity against progesterone receptor (PR) in ovariectomized mature female rat complement C3 model; format: functional
Outline: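 Adult ovariectomized rats given oral doses; read-out is reversal of progestin down-regulation of estrogen-induced complement C3 synthesis in uterine epithelium. ED50 averaged from at least duplicate determinations.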

Progesterone receptor [8] = target: T1, Progesterone receptor; experiment: Agonist activity against progesterone receptor (PR) in an alkaline phosphatase assay in the T47D human breast carcinoma cell line; format: functional, cell-based
Outline: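 T47D human breast carcinoma cells scored for PR agonism via alkaline phosphatase read-out; EC50 taken as the mean of at least duplicate determinations.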

pIC50 (Progesterone receptor [1]) | pIC50 (Progesterone receptor [2]) | ED50 [3] [mg/kg] | SMILES | other results
7.42 | 7.71 | – | COc1cccc(-c2ccc3c(c2)C(C)(C)OC(=O)N3)c1 | –
– | 7.82 | – | CC1(C)OC(=O)Nc2ccc(-c3ccc(F)c(C#N)c3)cc21 | –
8.03 | 7.52 | > 30 | CC1(C)OC(=O)Nc2ccc(-c3cccc(Cl)c3)cc21 | –
– | – | 0.3 | CC#C[C@]1(O)CC[C@H]2[C@@H]3CCC4=CC(=O)CCC4=C3[C@@H](c3ccc(N(C)C)cc3)C[C@@]21C | ED50 [7]: 1.7 mg/kg

The next lines start with the compound.

SMILES | pIC50 (Progesterone receptor [1]) | pIC50 (Progesterone receptor [2]) | ED50 [3] [mg/kg] | other results
CC1(C)OC(=O)Nc2ccc(-c3cccc(F)c3)cc21 | 8.42 | 8.09 | 1.5 | –
CC1(C)OC(=O)Nc2ccc(-c3cccc(C#N)c3)cc21 | 8.00 | 7.77 | 7 | clearance [4]: 36.3 mL/min/kg; AUC [5]: 460 ng·h/mL; half-life [6]: 36 min
CC1(C)OC(=O)Nc2ccc(-c3ccc(Cl)cc3)cc21 | 6.19 | 7.52 | – | –
CC1(C)OC(=O)Nc2ccc(-c3ccccc3Cl)cc21 | 6.30 | 6.52 | – | –
CC1(C)OC(=O)Nc2c(F)cc(-c3cc(F)cc(C#N)c3)cc21 | 7.01 | 7.58 | 0.6 | –
CC1(C)OC(=O)Nc2ccc(-c3cc(F)cc(Cl)c3)cc21 | 8.59 | – | 2 | pEC50 (Progesterone receptor [8]): 6.30

Source: ChEMBL document CHEMBL1135816, “6-Aryl-1,4-dihydro-benzo[d][1,3]oxazin- 2-ones: a novel class of potent, selective, and orally active nonsteroidal progesterone receptor antagonists” (J Med Chem, 2002)
